Screens as filed in PubChem.
NR2E3 ag-1 = inhibitors of NR2E3-RetCOR corepressor binding, primary screen, NR2E3 agonist project, biochemical, TR-FRET, GST-NR2E3, biotin-RetCOR; 320,000 compounds, 0.12% hits; inhibition of corepressor binding, % at 4.78 µM; AID 2300, 2010; 1536-well; Photoreceptor-specific nuclear receptor (Homo sapiens), Q9Y5X4;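 active = percent inhibition above the cutoff of mean plus 3 SD of all tested compounds, set per screening campaign, cut at about 20% in these data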
Target sequence (Q9Y5X4 whole entry, looked up): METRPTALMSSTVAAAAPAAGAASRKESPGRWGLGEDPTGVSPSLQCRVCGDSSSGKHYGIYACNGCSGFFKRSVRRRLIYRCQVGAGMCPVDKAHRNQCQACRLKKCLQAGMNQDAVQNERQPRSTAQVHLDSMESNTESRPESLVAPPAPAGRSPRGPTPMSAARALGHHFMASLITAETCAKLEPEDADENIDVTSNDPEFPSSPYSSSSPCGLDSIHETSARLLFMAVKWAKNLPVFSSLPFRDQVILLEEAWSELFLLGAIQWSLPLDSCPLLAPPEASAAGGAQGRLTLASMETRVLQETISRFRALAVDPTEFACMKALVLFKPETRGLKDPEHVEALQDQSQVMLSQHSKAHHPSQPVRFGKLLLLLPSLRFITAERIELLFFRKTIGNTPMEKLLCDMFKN
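System: GST-tagged NR2E3 plus biotinylated RetCOR corepressor; Buffer or medium: pH 7.5 Tris-based buffer; Probe or stimulus: RetCOR corepressor, biotinylated, 7 nM; Doses: compound at 4.8 µM, single dose; Schedule: 5 h incubation at 4 °C; Technique: time-resolved FRET; Evaluation: percent inhibition of TR-FRET ratio; Replication: one well per compound, singlicate testing.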
PG9 binder = binders of HIV-1 gp120 antibody PG9, primary screen, biochemical, TR-FRET. AID 624416, 2012. inhibition, % at 6.7 µM. 360,000 compounds, 0.43% hits. TR-FRET gp120-PG9 antibody binding; in the data active = inhibition above about 8.5%
Rev-erbA mod = modulators of Rev-erb alpha DNA binding, primary screen, biochemical, FITC-DNA, fluorescence polarization, uHTS | Nuclear receptor subfamily 1 group D member 1 (Homo sapiens), P20393 | Rev-erbα–FITC-DNA binding, 90 min | activity, % at 10 µM | 370,000 compounds, 0.79% hits;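 active = activity above about 14%, limit read from the data; passing the limit was not always enough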
NR2E3 ag-2 = NR2E3 agonists in two-hybrid cells, primary screen, cell-based, luminescence, CHO-S, Gal4-NCOR/VP16-NR2E3; Photoreceptor-specific nuclear receptor (Homo sapiens), Q9Y5X4; luciferase; inhibition of corepressor binding, % at 3.98 µM; 360,000 compounds, 0.35% hits; AID 602229, 2012;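 active = inhibition above the mean of all tested compounds plus 3 SD, cut at about 70% in these data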;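 note: higher means lower luciferase signal from less NR2E3 corepressor binding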
NR1D1 mod conf = modulators of Rev-erb alpha DNA binding, confirmation, biochemical, FITC-DNA, fluorescence polarization, single point; 3,000 compounds, 61% hits; shares compounds with Rev-erbA mod; 90 min; activation, % at 25 µM;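 active = activation at or above a set limit, or at least 3 SD above the negative control mean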
RORg DNA counter = modulation of RORgamma DNA binding, dose response, counter-screen for Rev-erb alpha modulator project, biochemical, fluorescence polarization, FITC-DNA; shares compounds with Rev-erbA mod; purified RORgamma protein-FITC-DNA binding; IC50, µM; 910 compounds, 8% hits;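 active = Compounds whose fitted half-maximal concentration for disrupting protein-DNA binding is below 10 micromolar; the record names Rev-erb in its text, so the target is in doubt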
Of the large screens only hits and unclear results are named; the others gave an inactive call (follow-up assays come after a bar, where shown). Hits are enriched below; roughly 1.4% of the tested compounds scored in any of these assays.

O=C1C=C(O)CC2(CCCCC2)C1	none (no result: NR2E3 ag-1, PG9 binder, Rev-erbA mod)
O=C(NCCc1ccccc1F)C1CCC(=O)N(Cc2ccccc2F)C1 (stereo not drawn)	none
O=c1ccn([C@@H]2O[C@H](CNCc3cccn3-c3ccncc3)[C@@H](O)[C@H]2O)c(=O)[nH]1	none (no result: NR2E3 ag-1)
COC(=O)[C@]12C[C@H](CC(=O)NCc3cccc(C(F)(F)F)c3)C(=O)N(Cc3ccc(Cl)cc3Cl)C1=C[C@H](C(C)(C)C)O[C@@H]2C	none (no result: NR2E3 ag-1, PG9 binder, NR2E3 ag-2)
CCOC(=O)c1ccccc1NC(=O)c1n[nH]c(=O)c2ccccc12	Rev-erbA mod 53 | NR1D1 mod conf 25
CC1CCCN(c2ccc([N+](=O)[O-])s2)C1 (stereo not drawn)	Rev-erbA mod 31 (no result: NR2E3 ag-1) | NR1D1 mod conf inactive
Cc1cnn(-c2ccc3nnc(-c4ccc(Cl)cc4)n3n2)c1	Rev-erbA mod 22 | NR1D1 mod conf 27
CCOc1ncccc1C(=O)Nc1cc(S(=O)(=O)N2CCOCC2)ccc1OCC(F)(F)F	Rev-erbA mod 31 (no result: NR2E3 ag-1) | NR1D1 mod conf 15
CCc1cccc(NC(=O)C2CCN(S(=O)(=O)c3ccc4[nH]c(=O)ccc4c3)CC2)c1	none
Cc1nc(SC(C(N)=O)c2ccccc2)c(C#N)c(C)c1C (stereo not drawn)	none
CC(=O)CSc1ncnc2sc3c(c12)CCC3	none
COc1ccc(N2CCN(C(=S)NC(=O)c3cccs3)CC2)c([N+](=O)[O-])c1	none
COc1ccc(-n2c(SCC(=O)NN=Cc3c(O)ccc4ccccc34)nnc2-c2ccc(C(C)(C)C)cc2)cc1	none (no result: NR2E3 ag-1, PG9 binder, NR2E3 ag-2)
Cc1cc(C)c(C)c(S(=O)(=O)N2CCN(c3ccccn3)CC2)c1C	none
Cc1c(Cl)ccc2c(C(N)=O)cc(-c3ccccn3)nc12	Rev-erbA mod 41 | NR1D1 mod conf 35 | RORg DNA counter inactive
C[C@H](O)[C@@H]1CN2CCc3c([nH]c4c(-c5ccc6c(c5)OCO6)cccc34)[C@@H]2C[C@@H]1N(C)C(=O)c1ccco1	none (no result: NR2E3 ag-1, PG9 binder, NR2E3 ag-2)
O=C(O)CSc1nnc(-c2cccs2)n1-c1ccc(Cl)cc1	none
N#Cc1c(N2CCSCC2)nsc1-c1ccccc1Cl	Rev-erbA mod 23 (no result: NR2E3 ag-1) | NR1D1 mod conf 28
Cc1noc(NS(=O)(=O)c2ccc(NC(=O)CSc3nc4c(cc3C#N)CCC4)cc2)c1C	none
COc1cc(-c2cc(-c3ccc(N)cc3)[nH]c(=O)c2C#N)cc(OC)c1OC	Rev-erbA mod 25 | NR1D1 mod conf inactive
C[C@@H]1CN([C@@H](C)CO)S(=O)(=O)c2ccc(Br)cc2O[C@H]1CN(C)C(=O)C1CCOCC1	none (no result: NR2E3 ag-1)
Cc1ccc(Cc2c(-c3ccc(Br)cc3)nc3ccc(Br)cn23)cc1	Rev-erbA mod 24 (no result: NR2E3 ag-1) | NR1D1 mod conf 22
Cc1cccc(C)c1NC(=O)COC(=O)c1cc(-c2cccnc2)nc2ccccc12	Rev-erbA mod 19 | NR1D1 mod conf 21
O=[N+]([O-])c1ccc(N2CCCCC2)s1	Rev-erbA mod 23 | NR1D1 mod conf 18
CCN(CC)C(=O)CC[C@@H]1CC[C@]2(CCCN(Cc3ccc(Br)cc3)C2)O1	none (no result: NR2E3 ag-1, PG9 binder, NR2E3 ag-2)
O=C(NCc1ccco1)c1sc2cc(Cl)ccc2c1Cl	none
CCCCNC(=O)C[C@H]1C[C@@]2(C(=O)OC)C(=C[C@H](C(C)C)O[C@@H]2C2CC2)N(Cc2ccc3c(c2)OCO3)C1=O	none (no result: NR2E3 ag-1, PG9 binder, NR2E3 ag-2)
CCCCN(C)S(=O)(=O)c1ccc(C(=O)N=c2sc3cc(NC(C)=O)ccc3n2C)cc1	Rev-erbA mod 42 | NR1D1 mod conf inactive
Cc1cc(Br)cn2c(Cc3ccccc3)c(-c3cccc(Cl)c3)nc12	Rev-erbA mod 19 (no result: NR2E3 ag-1) | NR1D1 mod conf 16
CCOc1ccc(NC(=O)Cn2cc(C(C)=O)c3ccccc32)cc1	Rev-erbA mod 29 | NR1D1 mod conf inactive
CSc1cc(-c2ccc(Cl)cc2)[nH]c(=O)c1C#N	Rev-erbA mod 82 | NR1D1 mod conf inactive
